Experiments:
[1] = test system: Chenopodium album; assay: Pre-emergence herbicidal activity against Chenopodium album assessed as growth inhibition at 15 g.a.i./ha applied 24 hr after seeds were sown measured after 15 days; format: functional; conditions: read-out: GI
Outline: (§1)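 Weeds sown 5 mm deep in pots of greenhouse clay soil (pH 6.5, 37.5% clay, CEC 12.9 cmol/kg) and grown at 22-25 °C. Water-diluted formulation was applied pre-emergence 24 h after sowing. Untreated and DMF solvent controls were included. Growth inhibition was visually rated in % against untreated controls after 15 days, as the mean of triplicates.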

[2] = test system: Chenopodium album; assay: Pre-emergence herbicidal activity against Chenopodium album assessed as growth inhibition at 75 g.a.i./ha applied 24 hr after seeds were sown measured after 15 days; format: functional; conditions: read-out: GI; outline: as §1
[3] = test system: Abutilon theophrasti; assay: Pre-emergence herbicidal activity against Abutilon theophrasti (velvetleaf) assessed as growth inhibition at 75 g.a.i./ha applied 24 hr after seeds were sown measured after 15 days; format: functional; conditions: read-out: GI; outline: as §1
[4] = test system: Zea mays; assay: (§2) Phytotoxicity against Zea mays (maize) assessed as growth inhibition at 300 g.a.i/ha pre-emergent application measured after 15 days by greenhouse crop selectivity assay; format: organism-based; conditions: in vivo, other, 360 h
Outline: (§3)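 Pre-emergence greenhouse crop selectivity test on pot-grown plants in clay soil (pH 6.5, 1.7% organic matter, 37.5% clay, CEC 12.9 cmol/kg). Stock solutions were diluted with water and applied at 300, 150, 75 or 37.5 g a.i./ha, in triplicate. After 15 days, phytotoxicity was scored visually against untreated controls as % crop growth inhibition, averaged over the triplicates.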

[5] = test system: Zea mays; assay: Phytotoxicity against Zea mays (maize) assessed as growth inhibition at 37.5 g.a.i/ha pre-emergent application measured after 15 days by greenhouse crop selectivity assay; format: organism-based; conditions: in vivo, other, 360 h; outline: as §3
[6] = test system: Triticum aestivum; assay: (§4) Phytotoxicity against Triticum aestivum (wheat) assessed as growth inhibition at 75 g.a.i/ha pre-emergent application measured after 15 days by greenhouse crop selectivity assay; format: organism-based; conditions: in vivo, other, 360 h; outline: as §3
[7] = test system: Gossypium; assay: (§5) Phytotoxicity against Gossypium (cotton) assessed as growth inhibition at 300 g.a.i/ha pre-emergent application measured after 15 days by greenhouse crop selectivity assay; format: organism-based; conditions: in vivo, other, 360 h; outline: as §3
[8] = test system: Triticum aestivum; assay: Phytotoxicity against Triticum aestivum (wheat) assessed as growth inhibition at 37.5 g.a.i/ha pre-emergent application measured after 15 days by greenhouse crop selectivity assay; format: organism-based; conditions: in vivo, other, 360 h; outline: as §3
[9] = test system: Gossypium; assay: Phytotoxicity against Gossypium (cotton) assessed as growth inhibition at 150 g.a.i/ha pre-emergent application measured after 15 days by greenhouse crop selectivity assay; format: organism-based; conditions: in vivo, other, 360 h; outline: as §3
[10] = test system: Glycine max; assay: Phytotoxicity against Glycine max (soybean) assessed as growth inhibition at 75 g.a.i/ha pre-emergent application measured after 15 days by greenhouse crop selectivity assay; format: organism-based; conditions: in vivo, other, 360 h; outline: as §3
[11] = test system: Arachis hypogaea; assay: Phytotoxicity against Arachis hypogaea (peanut) assessed as growth inhibition at 300 g.a.i/ha pre-emergent application measured after 15 days by greenhouse crop selectivity assay; format: organism-based; conditions: in vivo, other, 360 h; outline: as §3
[12] = test system: Abutilon theophrasti; assay: Pre-emergence herbicidal activity against Abutilon theophrasti (velvetleaf) assessed as growth inhibition at 15 g.a.i./ha applied 24 hr after seeds were sown measured after 15 days; format: functional; conditions: read-out: GI; outline: as §1
[13] = test system: Amaranthus spinosus; assay: Post-emergence herbicidal activity against Amaranthus spinosus assessed as growth inhibition at 7.5 g.a.i./ha applied at two-leaf stage measured after 15 days; format: functional; conditions: 360 h, read-out: GI
Outline: (§6)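 Pot-grown weeds sown 5 mm deep in greenhouse clay soil (pH 6.5, 1.7% organic matter, CEC 12.9 cmol/kg) at 22-25 °C. Stock diluted with water and sprayed post-emergence: dicots at 2-leaf stage, monocots at 1-leaf stage. Untreated and DMF solvent controls were included. % growth inhibition was scored visually versus untreated controls after 15 days. Triplicates averaged.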

[14] = test system: Abutilon theophrasti; assay: Post-emergence herbicidal activity against Abutilon theophrasti (velvetleaf) assessed as growth inhibition at 7.5 g.a.i./ha applied at two-leaf stage measured after 15 days; format: functional; conditions: 360 h, read-out: GI; outline: as §6
[15] = test system: Setaria viridis; assay: Pre-emergence herbicidal activity against Setaria viridis (green foxtail) assessed as growth inhibition at 7.5 g.a.i./ha applied 24 hr after seeds were sown measured after 15 days; format: functional; conditions: read-out: GI
Outline: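 Secondary pre-emergence test run at 7.5, 15 and 37.5 g a.i./ha on pot-grown weeds in a greenhouse at 22-25 °C. Seeds sown 5 mm deep in clay soil (pH 6.5, 1.7% organic matter, CEC 12.9 cmol/kg). Stock diluted with water and applied 24 h after sowing. Done in triplicate; visual % growth inhibition vs untreated after 15 days, averaged.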

[16] = test system: Digitaria sanguinalis; assay: Post-emergence herbicidal activity against Digitaria sanguinalis (hairy crabgrass) assessed as growth inhibition at 37.5 g.a.i./ha applied at one-leaf stage measured after 15 days; format: functional; conditions: 360 h, read-out: GI; outline: as §6
[17] = test system: Abutilon theophrasti; assay: Post-emergence herbicidal activity against Abutilon theophrasti (velvetleaf) assessed as growth inhibition at 37.5 g.a.i./ha applied at two-leaf stage measured after 15 days; format: functional; conditions: 360 h, read-out: GI; outline: as §6
[18] = test system: Chenopodium album; assay: Pre-emergence herbicidal activity against Chenopodium album assessed as growth inhibition at 37.5 g.a.i./ha applied 24 hr after seeds were sown measured after 15 days; format: functional; conditions: read-out: GI; outline: as §1
[19] = test system: Echinochloa crus-galli; assay: Post-emergence herbicidal activity against Echinochloa crus-galli (barnyard grass) assessed as growth inhibition at 15 g.a.i./ha applied at one-leaf stage measured after 15 days; format: functional; conditions: 360 h, read-out: GI; outline: as §6
[20] = test system: Digitaria sanguinalis; assay: Post-emergence herbicidal activity against Digitaria sanguinalis(hairy crabgrass) assessed as growth inhibition at 15 g.a.i./ha applied at one-leaf stage measured after 15 days; format: functional; conditions: 360 h, read-out: GI; outline: as §6
[21] = test system: Chenopodium album; assay: Post-emergence herbicidal activity against Chenopodium album assessed as growth inhibition at 15 g.a.i./ha applied at two-leaf stage measured after 15 days; format: functional; conditions: 360 h, read-out: GI; outline: as §6
[22] = test system: Abutilon theophrasti; assay: Post-emergence herbicidal activity against Abutilon theophrasti (velvetleaf) assessed as growth inhibition at 15 g.a.i./ha applied at two-leaf stage measured after 15 days; format: functional; conditions: 360 h, read-out: GI; outline: as §6
[23] = test system: Setaria viridis; assay: Pre-emergence herbicidal activity against Setaria viridis (green foxtail) assessed as growth inhibition at 15 g.a.i./ha applied 24 hr after seeds were sown measured after 15 days; format: functional; conditions: read-out: GI; outline: as §1
[24] = test system: Brassica rapa subsp. oleifera; assay: Phytotoxicity against Brassica rapa subsp. oleifera assessed as growth inhibition at 75 g.a.i/ha pre-emergent application measured after 15 days by greenhouse crop selectivity assay; format: functional; conditions: pre-emergence, 360 h, read-out: GI
Outline: (§7)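 Pot-grown crop in greenhouse clay soil (pH 6.5, 1.7% organic matter, 37.5% clay, CEC 12.9 cmol/kg). Stock diluted with water and applied pre-emergence at 300, 150, 75 or 37.5 g a.i./ha. Cultivated 15 days, then phytotoxicity scored visually as % growth inhibition versus untreated controls. Triplicate treatments, averaged.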

[25] = test system: Brassica rapa subsp. oleifera; assay: Phytotoxicity against Brassica rapa subsp. oleifera assessed as growth inhibition at 150 g.a.i/ha pre-emergent application measured after 15 days by greenhouse crop selectivity assay; format: functional; conditions: pre-emergence, 360 h, read-out: GI; outline: as §7
[26] = test system: Brassica rapa subsp. oleifera; assay: Phytotoxicity against Brassica rapa subsp. oleifera assessed as growth inhibition at 37.5 g.a.i/ha pre-emergent application measured after 15 days by greenhouse crop selectivity assay; format: functional; conditions: pre-emergence, 360 h, read-out: GI; outline: as §7
[27] = Phytotoxicity against Oryza sativa (rice) assessed as growth inhibition at 75 g.a.i/ha pre-emergent application measured after 15 days by greenhouse crop selectivity assay; format: organism-based, L.; conditions: in vivo, 75 g.a.i/ha, read-out: GI; outline: as §3
[28] = as §2; format: organism-based; conditions: in vivo, 300 g.a.i/ha, read-out: GI; outline: as §3
[29] = as §4; format: organism-based; conditions: in vivo, 75 g.a.i/ha, read-out: GI; outline: as §3
[30] = as §5; format: organism-based; conditions: in vivo, 300 g.a.i/ha, read-out: GI; outline: as §3

Compound	inhibition of growth at 15 g/ha [1]	inhibition of growth at 75 g/ha [2]	inhibition of growth at 75 g/ha [3]	growth inhibition (GI) [5]	growth inhibition (GI) [9]	growth inhibition (GI) [11]	inhibition of growth at 15 g/ha [12]	inhibition of growth at 7.5 g/ha [13]	inhibition of growth at 7.5 g/ha [14]	inhibition of growth at 7.5 g/ha [15]	inhibition of growth at 37.5 g/ha [16]	inhibition of growth at 37.5 g/ha [17]	inhibition of growth at 37.5 g/ha [18]	inhibition of growth at 15 g/ha [19]	inhibition of growth at 15 g/ha [20]	inhibition of growth at 15 g/ha [21]	inhibition of growth at 15 g/ha [22]	inhibition of growth at 15 g/ha [23]	inhibition of growth at 75 g/ha [24]	inhibition of growth at 150 g/ha [25]	further results
CCOC(=O)C(CC)N1C(=O)C(C)Oc2cc(F)c(N3C(=O)C4=C(CCCC4)C3=O)cc21 (stereo not given)	100%	> 80%	> 80%	Not Active	Not Active	Not Active	40%	100%	100%	0%	70%	100%	100%	0%	50%	100%	100%	0%	> 10%	> 10%	growth inhibition (GI) [4]: Not Active; growth inhibition (GI) [6]: Not Active; growth inhibition (GI) [7]: Not Active; growth inhibition (GI) [8]: Not Active; growth inhibition (GI) [10]: Not Active; inhibition of growth at 37.5 g/ha [26]: > 10%
C#CCN1C(=O)COc2cc(F)c(N3C(=O)C4=C(CCCC4)C3=O)cc21 [FLUMIOXAZIN]	100%	> 80%	> 80%	Not Active	Not Active	Not Active	80%	100%	100%	0%	95%	100%	100%	70%	90%	100%	100%	50%	> 10%	> 10%	inhibition at 360 h [27]: > 10%; inhibition at 360 h [28]: > 10%; inhibition at 360 h [29]: > 10%; inhibition at 360 h [30]: > 10%; inhibition of growth at 37.5 g/ha [26]: > 10%
COC(=O)C(C)N1C(=O)C(C)Oc2cc(F)c(N3C(=O)C4=C(CCCC4)C3=O)cc21 (stereo not given)	100%	> 80%	> 80%	Not Active	Not Active	Not Active	60%	100%	100%	0%	60%	100%	100%	30%	20%	100%	100%	10%	> 10%	> 10%	inhibition at 360 h [27]: > 10%; inhibition at 360 h [28]: > 10%; inhibition at 360 h [29]: > 10%; inhibition at 360 h [30]: > 10%; growth inhibition (GI) [8]: Not Active; growth inhibition (GI) [10]: Not Active; inhibition of growth at 37.5 g/ha [26]: > 10%
CCOC(=O)C(C)N1C(=O)C(C)Oc2cc(F)c(N3C(=O)C4=C(CCCC4)C3=O)cc21 (stereo not given)	100%	> 80%	> 80%	Not Active	Not Active	Not Active	0%	100%	100%	0%	50%	100%	100%	30%	30%	100%	100%	40%	> 10%	> 10%	inhibition at 360 h [27]: > 10%; growth inhibition (GI) [4]: Not Active; growth inhibition (GI) [6]: Not Active; growth inhibition (GI) [7]: Not Active; growth inhibition (GI) [8]: Not Active; growth inhibition (GI) [10]: Not Active; inhibition of growth at 37.5 g/ha [26]: > 10%
